Assays:
[1] = test system: L1210; test: Antitumor activity against mouse L1210 cells allografted in BDF1 mouse assessed as increase of host life span at 100 mg/kg, ip qd for 5 days; type: functional; conditions: route intraperitoneal
In short: (§1)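 BDF1 mice were given 1×10^5 L1210 cells ip. Compound was dissolved or suspended in 0.9% NaCl with 0.1% HCO-60 and given ip daily for 5 days, starting 24 h after inoculation. Groups had 6–10 mice. ILS = (T/C − 1) × 100, from mean survival time of treated versus control mice, observed over 60 days.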

[2] = test system: L1210; test: Antitumor activity against mouse L1210 cells allografted in BDF1 mouse assessed as increase of host life span at 25 mg/kg, ip qd for 5 days; type: functional; conditions: route intraperitoneal; in short: as §1
[3] = Toxicity in ip dosed ICR mouse up to 3 weeks; type: organism-based; conditions: in vivo
In short: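 Maximum tolerated dose was set from a single ip injection into three female ICR mice weighing 20–21 g, followed by 3 weeks of observation.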

[4] = test system: L1210; test: Antitumor activity against mouse L1210 cells allografted in BDF1 mouse assessed as increase of host life span at 6.25 mg/kg, ip qd for 5 days; type: functional; conditions: route intraperitoneal; in short: as §1
[5] = test system: L1210; test: Antitumor activity against mouse L1210 cells allografted in BDF1 mouse assessed as increase of host life span at 100 mg/kg, po qd for 5 days; type: functional
In short: (§2)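 L1210 cells (1×10^5) were implanted ip in BDF1 mice. Oral dosing began 24 h later and ran once daily for 5 days, with compound in 0.9% saline containing 0.1% HCO-60 as solution or suspension. Six to ten mice per group. Percent ILS was (T/C − 1) × 100 on mean survival time, with a 30-day observation period.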

[6] = test system: L1210; test: Antitumor activity against mouse L1210 cells allografted in BDF1 mouse assessed as increase of host life span at 200 mg/kg, po qd for 5 days; type: functional; in short: as §2

Row | SMILES | Activity [1] | Activity [2] | MTD at 504 h [3] | Activity [4] | Activity [5] | Activity [6]
1 | CCOCCC(=O)OC[C@H]1O[C@@H]2[C@H](Oc3nc(=N)ccn32)[C@@H]1OC(=O)CCOCC.Cl | 57.5% | 15.4% |  |  |  | 
2 | CCCCCCCOCCC(=O)OC[C@H]1O[C@@H]2[C@H](Oc3nc(=N)ccn32)[C@@H]1OC(=O)CCOCCCCCCC.Cl |  | 28.2% | 100 mg/kg |  |  | 
3 | CCCCCCCCCCCCOCCC(=O)OC[C@H]1O[C@@H]2[C@H](Oc3nc(=N)ccn32)[C@@H]1OC(=O)CCOCCCCCCCCCCCC.Cl | >595% | 118% | 500 mg/kg | 30.8% |  | 
4 | Cl.N=c1ccn2c(n1)O[C@@H]1[C@H](OC(=O)CCNC(=O)c3ccccc3)[C@@H](COC(=O)CCNC(=O)c3ccccc3)O[C@H]12 | 32.1% | 2.6% |  |  |  | 
5 | CCCC(=O)NCCCCCCCCCCC(=O)OC[C@H]1O[C@@H]2[C@H](Oc3nc(=N)ccn32)[C@@H]1OC(=O)CCCCCCCCCCNC(=O)CCC.Cl | 92.3% | 51.3% | 500 mg/kg | 20.5% |  | 
6 | F[B-](F)(F)F.[NH2+]=c1ccn2c(n1)O[C@@H]1[C@H](OC(=O)CCCCCCCCCCNC(=O)c3ccccc3)[C@@H](COC(=O)CCCCCCCCCCNC(=O)c3ccccc3)O[C@H]12 | >292.3% | 100% | 500 mg/kg | 38.5% |  | 
7 | Cc1ccc(S(=O)(=O)NCCC(=O)OC[C@H]2O[C@@H]3[C@H](Oc4nc(=[NH2+])ccn43)[C@@H]2OC(=O)CCNS(=O)(=O)c2ccc(C)cc2)cc1.F[B-](F)(F)F | 47.5% | 15% |  |  |  | 
8 | Cc1ccc(S(=O)(=O)NCCCCCCCCCCC(=O)OC[C@H]2O[C@@H]3[C@H](Oc4nc(=[NH2+])ccn43)[C@@H]2OC(=O)CCCCCCCCCCNS(=O)(=O)c2ccc(C)cc2)cc1.F[B-](F)(F)F | 140% | 90% | 500 mg/kg | 12.5% |  | 
9 | F[B-](F)(F)F.[NH2+]=c1ccn2c(n1)O[C@@H]1[C@H](OC(=O)CCN3C(=O)c4ccccc4C3=O)[C@@H](COC(=O)CCN3C(=O)c4ccccc4C3=O)O[C@H]12 | 39.7% | 2.6% |  |  |  | 
10 | F[B-](F)(F)F.[NH2+]=c1ccn2c(n1)O[C@@H]1[C@H](OC(=O)CCCCCN3C(=O)c4ccccc4C3=O)[C@@H](COC(=O)CCCCCN3C(=O)c4ccccc4C3=O)O[C@H]12 | 60.3% | 23.1% | 300 mg/kg |  |  | 
11 | F[B-](F)(F)F.[NH2+]=c1ccn2c(n1)O[C@@H]1[C@H](OC(=O)CCCCCCCCCCN3C(=O)c4ccccc4C3=O)[C@@H](COC(=O)CCCCCCCCCCN3C(=O)c4ccccc4C3=O)O[C@H]12 | >510.3% | 76.9% | 500 mg/kg | 23.1% |  | 
12 | CCOC(=O)CCC(=O)OC[C@H]1O[C@@H]2[C@H](Oc3nc(=N)ccn32)[C@@H]1OC(=O)CCC(=O)OCC.Cl | 35.4% | 12.4% | > 1000 mg/kg |  | 21.6% | 
13 | CCCCCCCCCCCOC(=O)CCC(=O)OC[C@H]1O[C@@H]2[C@H](Oc3nc(=N)ccn32)[C@@H]1OC(=O)CCC(=O)OCCCCCCCCCCC.Cl | 94.6% | 43.6% | 750 mg/kg | 15.4% | 10.8% | 
14 | CCOC(=O)CCCCCCCCCCCCCCC(=O)OC[C@H]1O[C@@H]2[C@H](Oc3nc(=N)ccn32)[C@@H]1OC(=O)CCCCCCCCCCCCCCC(=O)OCC.Cl | 37.3% | 10.7% |  |  | 6.7% | 
15 | C=CCCCCCCCCC(=O)OC[C@H]1O[C@@H]2[C@H](Oc3nc(=N)ccn32)[C@@H]1OC(=O)CCCCCCCCC=C.Cl | 97.5% | 51.3% | 300 mg/kg | 17.9% |  | 
16 | F[B-](F)(F)F.[NH2+]=c1ccn2c(n1)O[C@@H]1[C@H](OC(=O)CCCl)[C@@H](COC(=O)CCCl)O[C@H]12 |  |  |  |  | 9% | 38.5%
17 | Cl.N=c1ccn2c(n1)O[C@@H]1[C@H](OC(=O)CCCCCCCCCCBr)[C@@H](COC(=O)CCCCCCCCCCBr)O[C@H]12 | 145.9% | 61.5% | 300 mg/kg | 12.8% |  | 

Reference: ChEMBL document CHEMBL3227981, “Studies on biologically active nucleosides and nucleotides. 5. Synthesis and antitumor activity of some 2,2'-anhydro-1-(3',5'-di-O-acyl-beta-D-arabinofuranosyl)cytosine salts and 2,2'-anhydro-1-(3'-O-acyl-beta-D-arabinofuranoxyl)cytosine 5'-phosphates” (J Med Chem, 1979)
